Laboratory results from ChEMBL document CHEMBL1124281, “A new series of ellipticine derivatives (1-(alkylamino)-9-methoxyellipticine). Synthesis, DNA binding, and biological properties” (J Med Chem, 1988).

Legend:
Nucleic Acid [1] = assay: Maximum number of sites; type: nucleic-acid assay; conditions: Bos taurus
Method in brief: (§1)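 Calf thymus DNA binding by direct fluorescence titration (excitation 310 nm, emission 540 nm) in 10 mM acetate buffer, 100 mM NaCl, pH 5.2, 20 °C. Scatchard plots gave apparent association constant Kapp and apparent binding sites per nucleotide r_app. Drug stocks 5×10^-3 M in 50% DMSO/water, diluted in buffer.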

NIH3T3 = assay: In vitro cytotoxicity by growth inhibition in NIH3T3 cells; type: functional; conditions: Mus musculus, read-out: ID50 (the source's name)
Method in brief: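 NIH-3T3 mouse fibroblasts in DMEM, 5% fetal calf serum, 37 °C, 6% CO2, seeded at 7.5×10^3 cells/cm²; drug added 24 h later and growth followed for three days. Trypsinized cells counted electronically; ID50 taken as 50% growth inhibition vs controls, from regression against log dose.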

Mus musculus [2] = assay: In vivo antitumor effect, expressed as the highest nonlethal dose (LD0), administered by intraperitoneal route; type: ADME, organism-based; conditions: ip
Mus musculus [3] = assay: Increase in life of span over controls, 10e5 L1210 cells per mouse of 20 g, by ip route LD0/10 ata conc of LD0/10(N); type: functional; design: unit not given here
Method in brief: (§2)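 Random DBA/2 female mice of 20 g were inoculated ip with 10^5 L1210 leukemia cells. A single ip dose in 200 μL water was given 24 h later, at LD0/10, LD0/5 or LD0/2, with 10 mice per dose and 20 controls. Deaths were counted daily at the same hour. ILS was taken from treated versus control median survival time, and cured mice were counted.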

L1210 = assay: In vitro cytotoxicity by growth inhibition in L1210 cells; type: functional; conditions: Mus musculus, read-out: ID50 (the source's name)
Method in brief: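 L1210 leukemia suspension cultures in RPMI with fetal calf serum, 37 °C, 6% CO2; 10^4 cells/mL exponential phase exposed in duplicate to drug at final 10^-5–10^-8 M for 48 h. Cells counted electronically, viability by trypan blue exclusion; ID50 (50% growth inhibition vs untreated controls) from regression of % inhibition against log dose.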

Mus musculus [4] = assay: In vivo antitumor effect, expressed as the lethal dose (LD100), administered by intraperitoneal route; type: ADME, organism-based; conditions: ip
Mus musculus [5] = assay: Increase in life of span over controls, 10e5 L1210 cells per mouse of 20 g, by ip route LD0/10 ata conc of LD0/5(N); type: functional; method in brief: as §2
Nucleic Acid [6] = assay: Apparent binding constant (Kapp) to DNA, by direct fluorimetric titration, at pH 5; 10e-6; type: nucleic-acid assay; conditions: Bos taurus; method in brief: as §1
Mus musculus [7] = assay: Increase in life of span over controls, 10e5 L1210 cells per mouse of 20 g, by ip route LD0/10 ata conc of LD0/2(N); type: functional; method in brief: as §2
Mus musculus [8] = assay: Increase in life of span over controls, 10e5 L1210 cells per mouse of 20 g, by ip route LD0/10 at a conc of LD0/2(N); type: functional; method in brief: as §2
Mus musculus [9] = assay: Increase in life of span over controls, 10e5 L1210 cells per mouse of 20 g, by ip route LD0/10 at a conc of LD0/5(N); type: functional; method in brief: as §2

Structure (SMILES)	rapp (Nucleic Acid [1])	IC50 (NIH3T3)	LD0 (Mus musculus [2])	ILS (Mus musculus [3])	IC50 (L1210)	LD100 (Mus musculus [4])	ILS (Mus musculus [5])	K app (Nucleic Acid [6])	ILS (Mus musculus [7])	ILS (Mus musculus [8])	ILS (Mus musculus [9])
COc1ccc2[nH]c3c(C)c4ccnc(NCCC(C)C)c4c(C)c3c2c1	0.2	500 nM	300 mg/kg	10	800 nM	350 mg/kg	5	3.75e+06 M⁻¹	–	–	–
CCCNc1nccc2c(C)c3[nH]c4ccc(OC)cc4c3c(C)c12	0.2	300 nM	100 mg/kg	0	100 nM	200 mg/kg	2	2e+06 M⁻¹	–	–	–
COc1ccc2[nH]c3c(C)c4ccnc(N)c4c(C)c3c2c1	0.2	–	60 mg/kg	21	100 nM	70 mg/kg	39	1e+06 M⁻¹	93	–	–
COc1ccc2[nH]c3c(C)c4ccnc(NCC(C)C)c4c(C)c3c2c1	0.17	300 nM	> 200 mg/kg	–	90 nM	–	–	2.35e+06 M⁻¹	–	–	–
CCNc1nccc2c(C)c3[nH]c4ccc(OC)cc4c3c(C)c12	0.2	300 nM	70 mg/kg	2	50 nM	90 mg/kg	–	2.15e+06 M⁻¹	–	42	13
